# Beta2AR agonist = activates human beta-2 adrenergic receptor causing internalization; P07550; Am2.2-beta2AR cells, FAP receptor internalization, flow cytometry; response, % (no concentration beside the values); 340,000 tested, 0.43% active; AID 504454;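 active = response above a set limit, near 3 SD of response in nonfluorescent compounds, cut at about 42% in these data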
# MC4R ag barr = activates human MC4R beta-arrestin recruitment. P32245. U2OS MC4R beta-arrestin complementation, luminescence; percent of melanotan II response, DMSO zero. activation, % at 8.9 µM. 360,000 tested, 0.98% active. AID 540308;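 active = activation above a per-plate cutoff, the mean activation of sample wells on that plate plus 3 SD, cut at about 8% in these data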
# PfG6PD inh = PfG6PD (Plasmodium falciparum) enzyme inhibition; 350,000 tested, 0.78% active; AID 504690; inhibition, % at 20 µM; PfGluPho enzyme, NADPH resazurin-diaphorase fluorescence;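 active = inhibition reaching at least a set limit at 20 µM in the primary screen, cut at about 59% in these data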;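 note: 0% = DMSO wells with substrate and 100% = DMSO wells lacking glucose-6-phosphate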
# ABHD5-PLIN5 inh = blocks binding of human ABHD5 to perilipin-5; Q00G26+Q8WTS1; Split G. princeps luciferase complementation, luminescence, 4 h; inhibition, % at 4 µM; 360,000 tested, 0.78% active;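 active = inhibition above the mean inhibition across every tested compound plus 3 SD, cut at about 22% in these data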;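 note: 0% = DMSO only wells and the 100% control is not disclosed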
# Target sequence (Q00G26 whole entry, looked up): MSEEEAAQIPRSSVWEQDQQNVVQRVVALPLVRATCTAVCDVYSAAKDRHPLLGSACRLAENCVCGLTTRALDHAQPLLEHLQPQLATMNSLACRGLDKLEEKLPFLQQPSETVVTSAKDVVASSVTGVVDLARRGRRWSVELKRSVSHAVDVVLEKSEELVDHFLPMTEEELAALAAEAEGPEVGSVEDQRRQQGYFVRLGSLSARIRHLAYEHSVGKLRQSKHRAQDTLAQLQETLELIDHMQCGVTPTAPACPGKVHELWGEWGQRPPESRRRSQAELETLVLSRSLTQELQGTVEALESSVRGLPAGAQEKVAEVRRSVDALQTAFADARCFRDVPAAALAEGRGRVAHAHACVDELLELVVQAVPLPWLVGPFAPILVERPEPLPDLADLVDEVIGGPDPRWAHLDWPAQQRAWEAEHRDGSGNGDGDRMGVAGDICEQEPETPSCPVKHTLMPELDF
# Target sequence (Q8WTS1 whole entry, looked up): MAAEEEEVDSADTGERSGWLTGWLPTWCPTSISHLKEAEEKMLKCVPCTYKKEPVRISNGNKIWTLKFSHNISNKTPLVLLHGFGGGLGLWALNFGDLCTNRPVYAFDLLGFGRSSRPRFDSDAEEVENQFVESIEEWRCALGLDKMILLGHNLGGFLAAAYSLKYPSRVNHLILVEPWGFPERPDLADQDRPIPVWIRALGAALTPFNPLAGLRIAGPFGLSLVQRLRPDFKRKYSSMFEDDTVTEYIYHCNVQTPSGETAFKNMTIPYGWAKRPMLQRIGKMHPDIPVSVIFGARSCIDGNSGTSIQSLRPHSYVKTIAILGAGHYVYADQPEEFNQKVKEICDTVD
# MC4R antagonist = blocks human MC4R cAMP signaling; P32245; MC4R-expressing cells, MTII-stimulated cAMP, LANCE TR-FRET; inhibition, % at 6.5 µM; 360,000 tested, 0.48% active;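 active = inhibition above its plate's cutoff, the mean of tested wells on that plate plus 3 SD, cut at about 29% in these data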;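 note: 0% = Melanotan II alone and 100% = Melanotan II plus saturating MCL0020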
#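 Assay system: U2OS-MC4R stable cell line; Also added: Melanotan II; Technique: Eu-cAMP/anti-cAMP TR-FRET, emission 671 nm; Times: 30-min compound, 1-h challenge, 1-h detection, room temperature.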
# PfGluPho conf = PfG6PD inhibition, single-dose confirmed; inhibition, % at 20 µM; 2,400 tested, 34% active; AID 504753; recombinant PfGluPho, NADPH-diaphorase-resazurin fluorescence; shares compounds with PfG6PD inh;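 active = inhibition of at least 50% at 20 µM in any single replicate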;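 note: 0% = DMSO with substrate and 100% = DMSO lacking glucose-6-phosphate substrate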
# Diaph ctr 10uM = diaphorase inhibition or oxidation at 10 uM NADPH | inhibition, % at 20 µM | 820 tested, 39% active | shares compounds with PfG6PD inh | AID 504862 | diaphorase-coupled resazurin reduction, fluorescence, NADPH 10 uM;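 active = average inhibition reaching 50% or more with the compound at 20 µM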;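 note: resorufin red fluorescence formed as diaphorase reduces resazurin using NADPH; 0% = DMSO with enzyme and 100% = DMSO without enzyme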
# Diaph ctr 30uM = diaphorase inhibition or oxidation at 30 uM NADPH. shares compounds with PfG6PD inh. inhibition, % at 20 µM. Diaphorase/resazurin coupled assay, resorufin fluorescence. 820 tested, 29% active. AID 504863;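 active = inhibition averaging 50% or more, tested at 20 µM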;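 note: 0% = DMSO with enzyme and 100% = DMSO wells lacking diaphorase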
# Numbers without * were called inactive; . = not tested or not shown. Hits are enriched below; roughly 3% of the tested compounds scored in any of these assays.
SMILES,Beta2AR agonist,MC4R ag barr,PfG6PD inh,ABHD5-PLIN5 inh,MC4R antagonist,PfGluPho conf,others
CC(C)Cn1c([N+](=O)[O-])nc2c1c(=O)[nH]c(=O)n2C,8.8,-0.2,71.3*,-6.8,16.8,55.3*,Diaph ctr 10uM=35.6;Diaph ctr 30uM=37.2
COc1ccccc1C=NNC(=O)NN=Cc1ccccc1OC,-1.4,1.2,-8.0,-9.7,5.1,.,
COC(=O)c1cn(CC(=O)Nc2ccccc2C)c2ccccc12,5.7,-1.3,1.4,0.0,-0.8,.,
CN(CC(=O)Nc1ccccc1Br)C(=O)c1ccccc1OCc1ccc(Cl)cc1,6.6,-0.5,59.2*,-12.9,4.6,30.0,
Cc1cc2ncn(-c3ncccc3[N+](=O)[O-])c2cc1C,3.0,-0.1,76.2*,2.2,-1.9,-20.7,
Fc1ccc(C[n+]2csc3ccccc32)cc1,6.4,-0.7,63.8*,53.8*,4.7,30.8,
O=c1[nH]c(NCCO)c(N=Cc2ccccc2)c(=O)[nH]1,-3.5,-0.2,67.8*,-9.1,-1.7,104.2*,Diaph ctr 10uM=78.6*;Diaph ctr 30uM=43.1
COC1=C(Br)C(=O)c2ncccc2C1=O,-15.6,-1.9,111.8*,-28.4,5.9,91.2*,Diaph ctr 10uM=72.5*;Diaph ctr 30uM=75.1*
N#Cc1nnn2c1nc(N)c1c(Cl)cccc12,.,.,.,4.6,.,.,
O=C(Nc1ccccc1)C1(c2ccccc2)CC1(Cl)Cl (centres undefined),-2.0,-2.5,0.2,-6.8,3.4,.,
CCN(CC)c1ccc(N=C2C=CC(=O)C=C2NC(C)=O)cc1,.,-2.2,120.6*,-0.6,-6.3,99.4*,Diaph ctr 10uM=95.4*;Diaph ctr 30uM=98.2*
Cc1cc(C(=O)CSc2nnc(-c3cccs3)o2)c(C)n1-c1ccccc1,-9.0,0.1,78.8*,1.9,6.3,43.0,
Cc1ncc(CN2CCCC(C(=O)Nc3ccc(-c4ccco4)cc3)C2)n1C (centres undefined),4.1,-2.4,5.1,12.1,7.3,.,
CC(=O)Nc1ccc(S(=O)(=O)/N=C2\C(=O)c3ccccc3C([O-])=C2n2cc[n+](-c3ccccn3)c2)cc1,10.7,-0.4,69.4*,-7.0,9.6,56.4*,Diaph ctr 10uM=34.8;Diaph ctr 30uM=36.1
CCS(=O)(=O)c1ccc2oc(Nc3ccc(C(C)C)cc3)nc2c1,11.3,6.6,74.1*,-7.5,11.4,42.7,
COc1cccc(-c2ccc3nnc(SCC(=O)Nc4ccc(NC(C)=O)cc4)n3n2)c1,19.5,-3.1,0.1,-1.5,5.3,.,
CC1(OC(=O)C2CCCC2)C(=O)C=C2C=C3CCCCN3C=C2C1=O (centres undefined),-8.9,-0.9,27.5,-1.3,-0.2,.,
CC(=O)Oc1ccc(-c2csc(Nc3ccc(S(N)(=O)=O)cc3)n2)cc1,11.0,-2.8,61.5*,4.4,0.1,11.3,
CCN(c1ccc(OC)cc1)S(=O)(=O)c1nnc(NC(=O)C(C)C)s1,-1.5,1.3,-15.6,1.0,-6.9,.,
Cc1nnc(SCC(=O)c2cc(C)n(-c3ccc4c(c3)OCO4)c2C)s1,3.5,-0.8,97.7*,-1.4,-1.5,68.8*,Diaph ctr 10uM=56.1*;Diaph ctr 30uM=42.2
Cc1ccc(-c2ccc(/C=C3\C(=O)ON=C3c3ccccc3)o2)c([N+](=O)[O-])c1,17.6,0.6,70.1*,11.7,21.2,4.6,
O=C(Sc1n[nH]c(=O)[nH]c1=O)c1ccccc1,-18.2,0.2,110.8*,-26.2,-2.7,92.6*,Diaph ctr 10uM=-7.9;Diaph ctr 30uM=-8.8
CC[n+]1c(/C=C2\C=C(C)CC(C)(C)C2)sc2ccccc21,-3.1,0.5,61.4*,11.4,3.1,3.0,
CS(=O)(=O)c1ccc(C(=O)N2CCN(S(=O)(=O)c3ccc(C4CCCCC4)cc3)CC2)cc1,-5.5,-0.5,-12.0,-4.9,2.9,.,
O=C(CN1C(=O)NC2(CCCCC2)C1=O)Nc1cccc(S(=O)(=O)N2CCOCC2)c1,2.4,0.0,-16.3,0.2,22.9,.,
SMILES,Beta2AR agonist,MC4R ag barr,PfG6PD inh,ABHD5-PLIN5 inh,MC4R antagonist,PfGluPho conf,others
Cc1cc(C)c2sc(NC(=O)C3=COCCO3)nc2c1,-3.2,-3.5,75.5*,4.5,5.5,47.4*,Diaph ctr 10uM=30.2;Diaph ctr 30uM=20.7
COc1ccc(-c2sc3cc4c(cc3c2C#CC2(O)CCCCC2)OCO4)cc1,10.4,-0.2,25.8,-12.3,0.8,.,
O=C(COC(=O)[C@@H]1CCCN1S(=O)(=O)c1ccc(Cl)cc1)NC1CCS(=O)(=O)C1 (some centres undefined),-1.4,-0.3,-19.7,-4.3,7.0,.,
Cn1c(NN)nc2sc3c(c2c1=O)CC(C)(C)OC3,-5.6,-0.5,64.5*,1.8,-3.4,33.6,
O=c1c2cccc(Cl)c2nc2n1Cc1ccccc1-2,-11.8,-1.4,77.7*,-6.6,4.8,42.7,
CCOC(=O)c1sc(=S)n(-c2ccc(OC)cc2)c1C,-2.1,0.3,6.6,0.2,6.9,.,
O=C1C=C(N2CCOCC2)c2cccc3cccc1c23,.,-1.2,19.9,-11.4,-18.4,.,
Cc1cccn2c(=O)c3cc(C(=O)NC4CCCC4)c(=N)n(CC4CCCO4)c3nc12 (centres undefined),-44.9,0.0,5.2,3.2,10.7,.,
CCCCNC(=O)C(CC)(ONc1ccccc1C(F)(F)F)c1ccccc1 (centres undefined),0.3,0.4,57.5,-15.5,4.3,.,
CC1(OC(=O)CCc2ccccc2)C(=O)C=C2C=C(c3ccc(C#N)cc3)N(Cc3ccccc3)C=C2C1=O (centres undefined),-2.2,2.5,84.1*,-9.0,-1.3,36.0,
NC(=O)C1CCN(C2=C(Cl)C(=O)c3ccccc3C2=O)CC1,46.2*,-3.2,74.0*,-44.1,-17.3,43.2,
O=C(CCCSc1ccc(Cl)cc1)Nc1cc(S(=O)(=O)N2CCOCC2)ccc1O,6.8,-1.2,73.8*,-17.2,9.0,24.7,
Cc1sc2nc(C)n(/N=C/N(C)C)c(=O)c2c1C,15.3,-2.0,-6.8,-0.4,8.8,.,
CCOc1ccc2c(c1)C(=O)C(=O)N2CC1COc2ccccc2O1 (centres undefined),22.4,-1.7,62.9*,1.5,-26.4,10.9,
COc1cccc(NC(=O)CN(C)S(=O)(=O)/C=C/c2ccccc2)c1,1.9,-1.2,5.5,-3.8,4.6,.,
Cc1cc(C)n2[nH]c(=O)cc2n1,.,-1.5,18.6,-5.9,4.5,.,
COc1ccc(N2C(=O)CC(Sc3nc(C)cc(C)c3C#N)C2=O)cc1 (centres undefined),-12.6,-0.6,-0.8,6.7,-9.7,.,
COC1=CC(=O)c2c(ccc3ncnc(N)c23)C1=O,-28.7,-3.1,127.3*,55.3*,-32.9,108.2*,Diaph ctr 10uM=99.4*;Diaph ctr 30uM=100.5*
Cc1cc(=O)c2cc(C(=O)c3ccccc3)ccc2[nH]1,4.5,-0.1,-9.3,0.8,3.4,.,
COc1ccc(CC(=O)Nc2ccc(-c3cn4cccc(C)c4n3)cc2)cc1OC,-2.8,0.9,3.1,10.1,5.0,.,
O=C1C(Cl)=C(N2CCC(C(=O)O)CC2)C(=O)c2ccccc21,7.1,-1.7,42.8,-22.0,-15.7,.,
NS(=O)(=O)c1ccc(N/N=C/c2ccc(O)c(O)c2O)c([N+](=O)[O-])c1,-24.8,-4.1,87.0*,2.4,-14.8,69.9*,Diaph ctr 10uM=5.4;Diaph ctr 30uM=-3.0
